Reference: ChEMBL document CHEMBL4316593 (Eur J Med Chem, 2019)

Key:
[1] = Inhibition of RTK/PI3K/AKT/mTOR signaling in human U87 cells assessed as up regulation of RPS14 gene expression at cytotoxic IC50 measured after 48 hrs relative to control; type: cell-based; settings: U-87MG ATCC
In short: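 U87 cells were exposed for 48 hrs at 37°C under 5% CO₂, with cisplatin and untreated controls, all in triplicate. RNA was isolated by the same protocol for every sample and expression profiled from mapped reads. Differential expression against untreated cells was called in DESeq2 (q-value < 0.05, fold change > 1.5).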

[2] = Inhibition of RTK/PI3K/AKT/mTOR signaling in human U87 cells assessed as down regulation of PTGES3 gene expression at cytotoxic IC50 measured after 48 hrs relative to control; type: cell-based; settings: U-87MG ATCC
In short: (§1)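 Cells were exposed for 48hrs at 37°C in humidified 5% CO₂ to the compound at its previously determined IC₅₀, with Cisplatin at its IC₅₀ and an untreated negative control alongside. Each condition was run in triplicate. RNA was isolated from all samples by the same protocol. Genes were called differentially expressed by DESeq2 at q-value < 0.05 and fold change > 1.5.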

[3] = Inhibition of RTK/PI3K/AKT/mTOR signaling in human U87 cells assessed as down regulation of ZMAT2 gene expression at cytotoxic IC50 measured after 48 hrs relative to control; type: cell-based; settings: U-87MG ATCC; in short: as §1
[4] = Inhibition of RTK/PI3K/AKT/mTOR signaling in human U87 cells assessed as up regulation of MYC gene expression at cytotoxic IC50 measured after 48 hrs relative to control; type: cell-based; settings: U-87MG ATCC; in short: as §1
U-87 MG [5] = assay: Induction of DNA damage in human U87 cells assessed as change in CDK1 gene expression at cytotoxic IC50 measured after 48 hrs […] relative to control; type: functional, U-87MG ATCC
In short: (§2)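 U87 expression profiling. Cells incubated 48hrs at 37°C, 5% CO₂ with the IC₅₀ concentration, alongside a cisplatin and an untreated control, in triplicate. RNA was isolated by one common protocol and profiled. DEGs were called with DESeq2 (q < 0.05, fold change > 1.5) and expressed as fold change versus untreated.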

U-87 MG [6] = assay: Cell cycle arrest in human U87 cells assessed as change in GADD45B gene expression at cytotoxic IC50 measured after 48 hrs […] relative to control; type: functional, U-87MG ATCC; in short: as §2
LN-229 = assay: Cytotoxicity against human LN229 cells assessed as reduction in cell proliferation up to 200 uM by trypan blue dye-based cell counting analysis; type: functional; settings: TDE = time-dependent effect
U-87 MG [7] = assay: Induction of apoptosis in human U87 cells assessed as change in FOS gene expression at cytotoxic IC50 measured after 48 hrs […] relative to control; type: functional, U-87MG ATCC
In short: (§3)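 U87 cells grown in MEM with 10% FBS at 37°C, 5% CO2. Cells exposed to IC50 of test compound for 48 hrs, alongside untreated and cisplatin controls, each condition in triplicate. RNA isolated and profiled; differential expression called with DESeq2 (q-value < 0.05, fold change > 1.5), fold change versus untreated.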

[8] = Inhibition of RTK/PI3K/AKT/mTOR signaling in human U87 cells assessed as up regulation of mesencephalic astrocyte derived neurotrophic factor gene expression at cytotoxic IC50 measured after 48 hrs relative to control; type: cell-based
[9] = Inhibition of RTK/PI3K/AKT/mTOR signaling in human U87 cells assessed as down regulation of XPO6 gene expression at cytotoxic IC50 measured after 48 hrs relative to control; type: cell-based; settings: U-87MG ATCC; in short: as §1
[10] = Inhibition of RTK/PI3K/AKT/mTOR signaling in human U87 cells assessed as up regulation of lemur tyrosine kinase 3 gene expression at cytotoxic IC50 measured after 48 hrs relative to control; type: cell-based; settings: U-87MG ATCC
U-87 MG [11] = assay: Induction of oxidative stress in human U87 cells assessed as increase in redox level at cytotoxic IC50 measured after 5 hrs by H2DCFDA dye based fluorescence assay relative to control; type: functional, U-87MG ATCC
In short: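 Cells grown overnight, exposed to IC50 for 5 hrs at 37°C with negative, positive (H2O2) and blank controls, plus solvent baseline. Pelleted, loaded with 2 µM H2DCFDA for 30 min at 37°C, washed, resuspended in warm medium, 20 min at room temperature. Fluorescence read at ex 485/em 535 nm.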

U-87 MG [12] = assay: Cell cycle arrest in human U87 cells assessed as change in PKMYT1 gene expression at cytotoxic IC50 measured after 48 hrs […] relative to control; type: functional, U-87MG ATCC; in short: as §2
[13] = Inhibition of RTK/PI3K/AKT/mTOR signaling in human U87 cells assessed as down regulation of HELLS gene expression at cytotoxic IC50 measured after 48 hrs relative to control; type: cell-based; settings: U-87MG ATCC; in short: as §3
[14] = Inhibition of RTK/PI3K/AKT/mTOR signaling in human U87 cells assessed as up regulation of CAPN1 gene expression at cytotoxic IC50 measured after 48 hrs relative to control; type: cell-based; settings: U-87MG ATCC; in short: as §1
U-87 MG [15] = assay: Induction of apoptosis in human U87 cells assessed as change in ACTB gene expression at cytotoxic IC50 measured after 48 hrs […] relative to control; type: functional, U-87MG ATCC; in short: as §3
U-87 MG [16] = assay: Induction of DNA damage in human U87 cells assessed as change in E2F7 gene expression at cytotoxic IC50 measured after 48 hrs […] relative to control; type: functional, U-87MG ATCC; in short: as §2
U-87 MG [17] = assay: Induction of apoptosis in human U87 cells assessed as change in GADD45A gene expression at cytotoxic IC50 measured after 48 hrs […] relative to control; type: functional, U-87MG ATCC; in short: as §3
U-87 MG [18] = assay: Cytotoxicity against human U87 cells assessed as reduction in cell proliferation up to 200 uM by trypan blue dye-based cell counting analysis; type: functional; settings: U-87MG ATCC, TDE = time-dependent effect
In short: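 U87 cells grown 24hrs, then treated for 5hrs with 0-200 μM. Viability by trypan blue exclusion; mean ± S.E.M, n = 4 per group, one-way ANOVA.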

U-87 MG [19] = assay: Induction of DNA damage in human U87 cells assessed as change in TRIAP1 gene expression at cytotoxic IC50 measured after 48 hrs […] relative to control; type: functional, U-87MG ATCC; in short: as §3
[20] = Inhibition of RTK/PI3K/AKT/mTOR signaling in human U87 cells assessed as up regulation of TOX2 gene expression at cytotoxic IC50 measured after 48 hrs relative to control; type: cell-based; settings: U-87MG ATCC
U-87 MG [21] = assay: Induction of apoptosis in human U87 cells assessed as change in MAPK8 gene expression at cytotoxic IC50 measured after 48 hrs […] relative to control; type: functional, U-87MG ATCC; in short: as §3
[22] = Inhibition of RTK/PI3K/AKT/mTOR signaling in human U87 cells assessed as down regulation of EIF1B gene expression at cytotoxic IC50 measured after 48 hrs relative to control; type: cell-based; settings: U-87MG ATCC; in short: as §3
[23] = Inhibition of RTK/PI3K/AKT/mTOR signaling in human U87 cells assessed as down regulation of FLII gene expression at cytotoxic IC50 measured after 48 hrs relative to control; type: cell-based; settings: U-87MG ATCC; in short: as §3
[24] = Inhibition of RTK/PI3K/AKT/mTOR signaling in human U87 cells assessed as up regulation of basic transcription factor 3 like 4 gene expression at cytotoxic IC50 measured after 48 hrs relative to control; type: cell-based; settings: U-87MG ATCC
[25] = Inhibition of RTK/PI3K/AKT/mTOR signaling in human U87 cells assessed as up regulation of AXL gene expression at cytotoxic IC50 measured after 48 hrs relative to control; type: cell-based; settings: U-87MG ATCC; in short: as §1

SMILES: CC(=O)C(=NNc1ccccc1C#N)C(C)=O
- log2FC [1]: 0.607
- log2FC [2]: -0.422
- log2FC [3]: -0.716
- log2FC [4]: 0.54
- fold change (FC) (U-87 MG [5]): 1.569
- fold change (FC) (U-87 MG [6]): -2.899
- Activity (LN-229): Tde
- log2FC (U-87 MG [7]): -3.569
- log2FC [8]: 0.684
- log2FC [9]: -0.363
- log2FC [10]: 0.868
- Activity (U-87 MG [11]): 9.5%
- fold change (FC) (U-87 MG [12]): 1.852
- log2FC [13]: -1.06
- log2FC [14]: 0.475
- log2FC (U-87 MG [15]): -1.876
- fold change (FC) (U-87 MG [16]): 2.057
- log2FC (U-87 MG [17]): -0.9679
- Activity (U-87 MG [18]): Tde
- fold change (FC) (U-87 MG [19]): 2.018
- log2FC [20]: 1.66
- log2FC (U-87 MG [21]): -1.076
- log2FC [22]: -0.906
- log2FC [23]: -0.583
- log2FC [24]: 0.896
- log2FC [25]: 1.89
